From ChEMBL document CHEMBL3351639, “Fluorinated analogues of marsanidine, a highly α2-AR/imidazoline I1 binding site-selective hypotensive agent. Synthesis and biological activities” (Eur J Med Chem, 2014)

Tests used:
[1] = biological target: T1, Adrenergic receptor alpha-2 (Rattus norvegicus, UniProt P22086+P19328+P22909); test: Displacement of [3H]RX821002 from alpha2-adrenoceptor in Sprague-Dawley rat brain membranes after 45 mins by liquid scintillation counting; format: cell membranes, Membrane
T1 sequence (P22086 whole entry): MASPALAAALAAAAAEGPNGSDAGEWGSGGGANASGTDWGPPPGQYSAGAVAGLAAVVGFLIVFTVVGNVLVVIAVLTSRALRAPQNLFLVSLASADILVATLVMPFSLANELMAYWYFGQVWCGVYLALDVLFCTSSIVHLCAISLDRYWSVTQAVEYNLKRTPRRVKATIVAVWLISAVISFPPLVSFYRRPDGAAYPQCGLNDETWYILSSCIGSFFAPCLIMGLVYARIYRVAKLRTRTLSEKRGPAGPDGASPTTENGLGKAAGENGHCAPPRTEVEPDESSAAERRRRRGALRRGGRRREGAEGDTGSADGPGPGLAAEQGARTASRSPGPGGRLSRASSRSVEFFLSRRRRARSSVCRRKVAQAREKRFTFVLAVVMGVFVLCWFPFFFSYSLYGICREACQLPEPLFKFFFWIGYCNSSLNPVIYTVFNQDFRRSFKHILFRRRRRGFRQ
T1 sequence (P19328 whole entry): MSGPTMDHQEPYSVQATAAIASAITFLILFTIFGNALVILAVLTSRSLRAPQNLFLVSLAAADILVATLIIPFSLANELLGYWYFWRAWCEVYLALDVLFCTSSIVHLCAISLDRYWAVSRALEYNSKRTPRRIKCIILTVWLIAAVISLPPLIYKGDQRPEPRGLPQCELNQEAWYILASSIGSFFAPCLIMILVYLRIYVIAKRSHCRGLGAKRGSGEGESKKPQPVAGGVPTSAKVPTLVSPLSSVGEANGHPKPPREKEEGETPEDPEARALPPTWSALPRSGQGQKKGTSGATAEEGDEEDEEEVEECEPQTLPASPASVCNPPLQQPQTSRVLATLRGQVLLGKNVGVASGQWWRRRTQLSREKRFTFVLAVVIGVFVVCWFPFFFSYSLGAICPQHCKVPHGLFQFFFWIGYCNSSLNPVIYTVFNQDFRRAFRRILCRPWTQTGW
T1 sequence (P22909 whole entry): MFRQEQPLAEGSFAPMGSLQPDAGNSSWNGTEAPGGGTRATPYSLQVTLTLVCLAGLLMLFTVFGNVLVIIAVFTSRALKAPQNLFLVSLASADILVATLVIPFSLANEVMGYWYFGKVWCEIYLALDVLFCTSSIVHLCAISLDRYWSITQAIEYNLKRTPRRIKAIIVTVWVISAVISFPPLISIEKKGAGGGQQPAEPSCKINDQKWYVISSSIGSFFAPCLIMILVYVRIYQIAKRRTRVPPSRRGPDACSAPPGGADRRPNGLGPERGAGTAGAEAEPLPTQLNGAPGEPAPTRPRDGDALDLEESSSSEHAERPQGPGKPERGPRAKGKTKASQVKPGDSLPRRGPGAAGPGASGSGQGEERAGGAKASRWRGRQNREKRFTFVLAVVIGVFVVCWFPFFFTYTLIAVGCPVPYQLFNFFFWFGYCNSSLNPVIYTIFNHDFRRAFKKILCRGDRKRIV
Summary of the method: (§1)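 Crude P2 membranes from brains of male Sprague-Dawley rats (250–280 g), 0.2–0.3 mg protein. Radioligand 1 nM [3H]RX821002 (α2) or [3H]prazosin (α1); 11 concentrations of compound, 0.1 nM–100 µM. Non-specific binding: 10 µM rauwolscine (α2) or 10 µM phenylephrine (α1). Triplicate incubation, RT, 45 min. PEI-soaked glass-fibre filtration, then scintillation counting. Ki by Cheng-Prusoff; 3–4 experiments, or one for low-affinity compounds.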

[2] = Displacement of […] from imidazoline I2 receptor in Sprague-Dawley rat kidney membranes after 45 mins by liquid scintillation counting; format: cell membranes, Membrane
Nischarin = Nischarin (Rattus norvegicus, UniProt Q4G017); test: Displacement of […] from imidazoline I1 receptor in Sprague-Dawley rat kidney membranes after 45 mins by liquid scintillation counting; format: cell membranes, Membrane
Chain of Nischarin (Q4G017 whole entry): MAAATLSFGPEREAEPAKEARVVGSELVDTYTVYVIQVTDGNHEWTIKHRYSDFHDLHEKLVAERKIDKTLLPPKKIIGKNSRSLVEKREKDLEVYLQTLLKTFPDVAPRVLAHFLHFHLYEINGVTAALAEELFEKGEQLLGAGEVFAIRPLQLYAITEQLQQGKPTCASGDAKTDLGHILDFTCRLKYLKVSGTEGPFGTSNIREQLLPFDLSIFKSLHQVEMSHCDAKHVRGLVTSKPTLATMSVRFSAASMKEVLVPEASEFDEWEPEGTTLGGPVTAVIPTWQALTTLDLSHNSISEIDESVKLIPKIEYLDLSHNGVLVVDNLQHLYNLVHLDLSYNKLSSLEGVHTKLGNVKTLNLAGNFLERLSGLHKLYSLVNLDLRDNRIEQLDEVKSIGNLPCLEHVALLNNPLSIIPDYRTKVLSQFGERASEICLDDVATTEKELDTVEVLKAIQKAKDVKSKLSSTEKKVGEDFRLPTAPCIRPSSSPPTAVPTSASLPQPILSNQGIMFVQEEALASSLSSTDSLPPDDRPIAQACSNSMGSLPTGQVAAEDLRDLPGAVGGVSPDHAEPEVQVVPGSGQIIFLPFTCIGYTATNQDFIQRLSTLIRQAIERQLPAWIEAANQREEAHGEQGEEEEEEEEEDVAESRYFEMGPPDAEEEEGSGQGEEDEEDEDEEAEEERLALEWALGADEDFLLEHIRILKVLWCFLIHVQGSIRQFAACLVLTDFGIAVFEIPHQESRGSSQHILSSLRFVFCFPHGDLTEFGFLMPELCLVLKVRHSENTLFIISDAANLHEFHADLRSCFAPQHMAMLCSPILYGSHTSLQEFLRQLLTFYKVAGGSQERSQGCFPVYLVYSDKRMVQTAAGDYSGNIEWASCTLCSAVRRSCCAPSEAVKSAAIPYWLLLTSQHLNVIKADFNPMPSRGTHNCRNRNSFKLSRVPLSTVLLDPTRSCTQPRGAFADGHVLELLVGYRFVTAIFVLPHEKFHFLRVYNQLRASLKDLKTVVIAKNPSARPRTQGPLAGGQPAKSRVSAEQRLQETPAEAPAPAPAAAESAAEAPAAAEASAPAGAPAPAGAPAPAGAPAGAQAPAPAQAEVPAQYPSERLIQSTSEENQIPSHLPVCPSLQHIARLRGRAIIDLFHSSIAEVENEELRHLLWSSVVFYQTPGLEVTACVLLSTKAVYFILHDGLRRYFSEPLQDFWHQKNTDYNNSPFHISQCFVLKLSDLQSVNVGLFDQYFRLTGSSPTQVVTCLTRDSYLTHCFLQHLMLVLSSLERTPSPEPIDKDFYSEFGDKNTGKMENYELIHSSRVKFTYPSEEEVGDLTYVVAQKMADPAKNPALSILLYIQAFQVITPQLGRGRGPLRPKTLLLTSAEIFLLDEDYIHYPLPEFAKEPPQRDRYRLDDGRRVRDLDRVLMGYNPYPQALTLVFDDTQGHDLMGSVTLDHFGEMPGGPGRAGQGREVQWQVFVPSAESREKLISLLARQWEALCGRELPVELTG

[3] = biological target: T2, Adrenergic receptor alpha-1 (Rattus norvegicus, UniProt P15823+P23944+P43140); test: Displacement of [3H]prazosin from alpha1-adrenoceptor in Sprague-Dawley rat brain membranes after 45 mins by liquid scintillation counting; format: cell membranes, Membrane; summary of the method: as §1
T2 sequence (P15823 whole entry): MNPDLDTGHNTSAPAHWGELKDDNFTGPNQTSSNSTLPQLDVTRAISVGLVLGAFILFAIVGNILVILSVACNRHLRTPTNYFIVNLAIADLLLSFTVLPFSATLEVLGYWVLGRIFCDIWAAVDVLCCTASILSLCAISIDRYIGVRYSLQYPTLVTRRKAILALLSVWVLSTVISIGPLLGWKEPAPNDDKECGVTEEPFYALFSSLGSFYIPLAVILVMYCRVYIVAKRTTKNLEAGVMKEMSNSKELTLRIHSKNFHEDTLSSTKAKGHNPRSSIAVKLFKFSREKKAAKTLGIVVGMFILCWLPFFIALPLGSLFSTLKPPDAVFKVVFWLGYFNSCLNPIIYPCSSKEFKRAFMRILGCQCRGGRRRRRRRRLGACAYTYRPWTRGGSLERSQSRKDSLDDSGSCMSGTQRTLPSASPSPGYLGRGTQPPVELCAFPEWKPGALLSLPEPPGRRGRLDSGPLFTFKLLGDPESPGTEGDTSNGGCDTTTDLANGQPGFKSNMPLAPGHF
T2 sequence (P23944 whole entry): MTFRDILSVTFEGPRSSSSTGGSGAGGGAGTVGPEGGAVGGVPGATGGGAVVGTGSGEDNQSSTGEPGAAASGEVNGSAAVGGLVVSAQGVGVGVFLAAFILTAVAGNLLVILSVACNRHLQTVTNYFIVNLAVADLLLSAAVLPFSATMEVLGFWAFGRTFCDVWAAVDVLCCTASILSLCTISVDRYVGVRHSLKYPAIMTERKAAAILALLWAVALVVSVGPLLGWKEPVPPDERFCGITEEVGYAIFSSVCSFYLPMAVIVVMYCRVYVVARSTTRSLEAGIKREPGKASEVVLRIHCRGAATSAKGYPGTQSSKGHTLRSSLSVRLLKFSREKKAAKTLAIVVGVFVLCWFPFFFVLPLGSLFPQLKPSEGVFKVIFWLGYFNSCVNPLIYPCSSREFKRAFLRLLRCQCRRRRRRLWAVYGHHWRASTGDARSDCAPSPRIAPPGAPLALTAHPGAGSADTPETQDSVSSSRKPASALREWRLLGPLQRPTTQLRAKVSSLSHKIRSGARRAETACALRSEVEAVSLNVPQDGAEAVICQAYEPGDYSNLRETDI
T2 sequence (P43140 whole entry): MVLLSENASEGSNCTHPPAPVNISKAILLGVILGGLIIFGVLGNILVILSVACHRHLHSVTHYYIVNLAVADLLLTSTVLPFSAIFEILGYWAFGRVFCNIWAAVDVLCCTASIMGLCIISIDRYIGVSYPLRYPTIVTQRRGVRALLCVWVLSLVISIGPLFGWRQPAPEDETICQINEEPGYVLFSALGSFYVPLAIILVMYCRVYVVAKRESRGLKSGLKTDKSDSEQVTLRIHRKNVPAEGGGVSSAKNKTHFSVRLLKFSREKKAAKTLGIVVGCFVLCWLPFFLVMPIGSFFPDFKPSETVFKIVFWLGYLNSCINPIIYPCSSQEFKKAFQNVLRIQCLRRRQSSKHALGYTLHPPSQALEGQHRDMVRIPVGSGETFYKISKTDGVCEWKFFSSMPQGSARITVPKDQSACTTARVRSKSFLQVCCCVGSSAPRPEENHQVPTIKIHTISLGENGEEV

[4] = biological target: T3, Alpha-2A adrenergic receptor (Homo sapiens) (UniProt P08913); test: Intrinsic activity at human alpha2A adrenoceptor expressed in CHO-K1 cells after 30 mins by [35S]GTPgammaS binding assay relative to norepinephrine; format: functional, cell-based
T3 sequence (whole entry): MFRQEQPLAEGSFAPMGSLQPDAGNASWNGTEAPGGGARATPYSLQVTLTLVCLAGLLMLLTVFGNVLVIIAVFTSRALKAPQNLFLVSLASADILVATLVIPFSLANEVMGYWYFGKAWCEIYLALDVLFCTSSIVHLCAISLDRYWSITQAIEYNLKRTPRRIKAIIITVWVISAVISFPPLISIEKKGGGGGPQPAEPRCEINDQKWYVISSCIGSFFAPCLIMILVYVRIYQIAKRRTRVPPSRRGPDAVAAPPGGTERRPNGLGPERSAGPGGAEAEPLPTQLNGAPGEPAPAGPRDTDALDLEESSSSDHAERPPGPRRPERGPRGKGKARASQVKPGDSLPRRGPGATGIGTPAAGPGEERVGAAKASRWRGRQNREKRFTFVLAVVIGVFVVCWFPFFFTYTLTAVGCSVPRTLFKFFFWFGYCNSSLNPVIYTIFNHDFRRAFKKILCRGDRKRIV
Summary of the method: (§2)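 Membranes from CHO cells stably expressing human α2A-AR (5 µg protein) were incubated with 7 or 8 serial dilutions of compound and 0.1 nM [35S]GTPγS. Buffer: 25 mM Tris, 1 mM EDTA, 5 mM MgCl2, 20 mM NaCl, 1 µM GDP, 1 mM DTT, 30 µM ascorbic acid, pH 7.4. Incubation 30 min at RT, then vacuum filtration and scintillation counting. Run in duplicate, at least 3 repeats.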

[5] = biological target: T4, Alpha-2C adrenergic receptor (Homo sapiens, UniProt P18825); test: Displacement of [3H]RS-79948-197 from human alpha2C adrenoceptor expressed in CHO-K1 cells after 45 mins by liquid scintillation counting; format: cell-based
T4 sequence (P18825 whole entry): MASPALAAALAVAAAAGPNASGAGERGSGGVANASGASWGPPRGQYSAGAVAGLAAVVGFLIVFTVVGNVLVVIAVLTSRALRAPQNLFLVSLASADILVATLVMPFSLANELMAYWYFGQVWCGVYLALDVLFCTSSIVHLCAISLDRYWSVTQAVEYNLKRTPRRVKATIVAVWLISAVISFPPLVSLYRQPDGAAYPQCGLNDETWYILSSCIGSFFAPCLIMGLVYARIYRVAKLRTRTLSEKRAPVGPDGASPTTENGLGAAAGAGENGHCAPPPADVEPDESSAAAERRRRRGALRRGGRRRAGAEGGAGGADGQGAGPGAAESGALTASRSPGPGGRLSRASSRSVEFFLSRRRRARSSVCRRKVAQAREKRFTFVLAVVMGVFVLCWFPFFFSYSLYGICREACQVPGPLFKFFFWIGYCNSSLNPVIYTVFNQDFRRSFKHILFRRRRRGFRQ
Summary of the method: (§3)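 Membranes from CHO-K1 cells stably expressing each human α2-AR subtype (6–10 µg protein). Used 0.2 nM [3H]RS-79948-197 and 8 serial dilutions of competitor in 50 mM potassium phosphate, pH 7.4. Non-specific binding defined with 100 µM oxymetazoline. Filtration, then scintillation counting. Run in duplicate, at least 3 repeats. One-site nonlinear fit; IC50 converted to Ki by Cheng-Prusoff.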

[6] = biological target: T5, Alpha-2A adrenergic receptor (Homo sapiens, UniProt P08913); test: Displacement of [3H]RS-79948-197 from human alpha2A adrenoceptor expressed in CHO-K1 cells after 45 mins by liquid scintillation counting; format: cell-based; summary of the method: as §3
T5 sequence (P08913 whole entry): T3 sequence (whole entry)

[7] = biological target: T6, Alpha-2B adrenergic receptor (Homo sapiens, UniProt P18089); test: Displacement of [3H]RS-79948-197 from human alpha2B adrenoceptor expressed in CHO-K1 cells after 45 mins by liquid scintillation counting; format: cell-based; summary of the method: as §3
T6 sequence (P18089 whole entry): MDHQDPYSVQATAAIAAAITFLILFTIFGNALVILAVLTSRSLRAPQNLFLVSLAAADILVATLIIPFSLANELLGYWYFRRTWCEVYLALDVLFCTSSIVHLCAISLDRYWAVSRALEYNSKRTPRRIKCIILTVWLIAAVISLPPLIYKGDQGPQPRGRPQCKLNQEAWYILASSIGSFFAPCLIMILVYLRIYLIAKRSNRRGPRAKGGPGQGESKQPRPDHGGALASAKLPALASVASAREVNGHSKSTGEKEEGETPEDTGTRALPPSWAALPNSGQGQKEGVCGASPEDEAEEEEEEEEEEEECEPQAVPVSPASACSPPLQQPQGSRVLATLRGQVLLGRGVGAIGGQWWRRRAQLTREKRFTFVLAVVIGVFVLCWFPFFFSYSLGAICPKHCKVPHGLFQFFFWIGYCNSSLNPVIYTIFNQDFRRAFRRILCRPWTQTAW

[8] = biological target: T5, Alpha-2A adrenergic receptor; test: Agonist activity at human alpha2A adrenoceptor expressed in CHO-K1 cells after 30 mins by [35S]GTPgammaS binding assay; format: functional, cell-based; summary of the method: as §2

SMILES | Ki [1] | Ki [2] | IC50 (Nischarin) | Ki [3] | Intrinsic activity [4] | Ki [5] | Ki [6] | Ki [7] | EC50 [8]
Fc1c(F)c(F)c2c(cnn2N=C2NCCN2)c1F | 3717 nM | 22700 nM | 5830 nM | 19793 nM |  |  |  |  | 
Fc1cccc2c1cnn2N=C1NCCN1 | 416 nM | 6180 nM | 14800 nM | 3807 nM |  |  |  |  | 
c1ccc2c(c1)cnn2N=C1NCCN1 [MARSANIDINE] | 14.05 nM | 16900 nM |  |  | 14% | 640 nM | 52 nM | 79 nM | 93.3 nM
Fc1cccc2c1cnn2CC1=NCCN1 | 187.3 nM | 21.9 nM | 1770 nM | 534.7 nM |  |  |  |  | 
